Source: PubChem
PGC1a Ac signal – raises PGC1a acetylation signal in U2OS cells. 0.21% of 350,000 active. activation, % at 15.6 µM. U2OS PGC1a acetylation AlphaScreen, overnight. AID 651723;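 active means every replicate reaching activation of at least 50%, whatever the mean replicate activation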;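 further: hits raise the AlphaScreen acetylation signal above neutral controls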
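System – flag-PGC1a/GCN5 U2OS cells · Quantity – 7000 U2OS cells per well · Signal – AlphaScreen proximity luminescence, anti-acetyl-lysine antibody · Schedule – overnight compound treatment, 37 °C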
Active calls of the source: *. This is one part of a sample in which hits are shown more often than they occur.

SMILES | PGC1a Ac signal
COc1ccc(S(=O)(=O)N(C)C[C@H]2Oc3ccc(NC(=O)CCN4CCOCC4)cc3C(=O)N([C@@H](C)CO)C[C@@H]2C)cc1 | -49
C[C@@H]1CN([C@H](C)CO)C(=O)c2cc(-c3ccccc3)cnc2O[C@H]1CN(C)C(=O)Cc1ccccn1 | -51
Cc1cccc(NS(=O)(=O)c2ccc(NC(=O)CN(c3cc([N+](=O)[O-])ccc3C)S(C)(=O)=O)cc2)c1 | 378*
CC(C)CC(OC(=O)c1cccs1)C(=O)NCc1ccco1 (configuration not stated) | 86*
O=C(Nc1ccccc1)c1nnsc1S(=O)c1ccc(Cl)cc1 (configuration not stated) | 125*
CCOc1ccccc1NC(=O)c1ccc2ccccc2c1 | -88
O=c1[nH]nc(-c2ccc(NCCCO)c([N+](=O)[O-])c2)c2ccccc12 | -59
O=C(CCN1C(=O)/C(=C/c2ccccc2)SC1=S)NCCCN1CCOCC1 | -56
Cc1ccc(NC(=O)CCC(=O)N/N=C/c2ccc([N+](=O)[O-])o2)cc1C | 126*
O=C(CCC1CCCCC1)NCc1cccs1 | -41
CN1c2ccccc2C2(C)CCCC3=Cc4cccc([N+](=O)[O-])c4OC312 (configuration not stated) | 69*
COc1ccc(Nc2ccnc3ccccc23)cc1 | -51
COc1ccc(C)cc1NS(=O)(=O)c1ccc(NC(=O)CN(c2cc([N+](=O)[O-])ccc2C)S(C)(=O)=O)cc1 | 474*
COc1ccc(S(=O)(=O)Nc2ccccc2C)cc1C(=O)N1CCOCC1 | -102
O=C(CSc1ccc(Cl)cc1)N/N=C/c1ccc([N+](=O)[O-])o1 | 92*
O=C(CN1CCOCC1)N[C@H]1CC[C@H](CCNC(=O)Nc2cc(F)ccc2F)O[C@H]1CO | -53
COC(=O)c1ccccc1N(C)S(=O)(=O)c1cc2c(cc1C)OCC(=O)N2 | -44
CCOc1ccc(S(=O)(=O)N(C)C)cc1-c1nc2c(C(C)(C)C)nn(C)c2c(=O)[nH]1 | -48
O=C(Nc1ccccc1Cl)c1ccc([N+](=O)[O-])o1 | 66*
COc1ccc(C2=NOC(C(=O)Nc3cccnc3)C2)cc1 (configuration not stated) | 64*
CCOC(=O)N1CCC(N(CCN(C)C)C(=S)Nc2cccc(OC)c2)CC1 | -45
COc1ccc(S(=O)(=O)Nc2ccc3c(c2)C(=O)N([C@H](C)CO)C[C@@H](C)[C@H](CN(C)C(=O)Nc2ccc(C(F)(F)F)cc2)OCCCC[C@@H](C)O3)cc1 | -41
Cc1ccc(S(=O)(=O)CCSC(=N)N)cc1 | 67*
C#CCN1[C@H](/C=C/C2CC2)[C@H](Cc2ccccc2)OC(=O)[C@@H]1[C@@H]1N[C@@H](C(=O)OC)C(C)(C)S1 | -46
COc1ccc(NC(=O)CSC2CC(=O)N(c3ccc4c(c3)OCCO4)C2=O)cc1 (configuration not stated) | 55*
SMILES | PGC1a Ac signal
C#CC(=O)N(c1ccc(OC)cc1OC)C(C(=O)NC1CCCC1)c1cccs1 (configuration not stated) | -95
CC(=O)c1ccc(N2CCN(c3ccc(S(=O)(=O)NCCCN(C)C)cc3[N+](=O)[O-])CC2)cc1 | 95*
COc1ccc(CN(Cc2cccn2C)S(=O)(=O)c2ccccc2)cc1 | -74
CCCNC(=O)c1nnsc1S(=O)c1ccc(Cl)cc1 (configuration not stated) | 148*
Cn1cccc1C(=O)OCC(=O)Nc1ccc2c(c1)CCC2 | 83*
C/C=C/c1ccc2c(c1)O[C@@H](CN(C)C(=O)NC(C)C)[C@H](C)CN([C@H](C)CO)S2(=O)=O | -44
O=C(COc1ccccc1)N1CCN=C1SCc1ccccc1 | -43
CC(C)c1ccc(/C=N/n2nnnc2Nc2ccccc2)cc1 | -46
O=C(CN1CCC(n2nnc3cc(F)ccc32)CC1)Nc1ccc2c(c1)CCC2 | 103*
Cc1cccc(-c2ccc3[nH]c4c(c3c2)CCN2C[C@@H]([C@H](C)O)[C@@H](N(C)C(=O)NC3CCCCC3)C[C@@H]42)c1 | -40
Cc1ccc(C(=O)Cn2c(C(=O)OCCO)cc3ccccc32)cc1 | 65*
O=c1cc(CSc2ccccn2)[nH]c(=O)[nH]1 | -44
CCOc1ccc(C(=O)N/N=C(\c2ccccc2)c2ccccn2)cc1 | -80
COc1ccccc1/C=C/c1nc2ccc(OC(C)=O)cc2c(=O)o1 | -40
C[C@@H]1CN([C@H](C)CO)C(=O)c2cc(NS(=O)(=O)c3ccc(F)cc3)ccc2O[C@H]1CN(C)Cc1ccc(C(F)(F)F)cc1 | -56
COc1ccc(S(=O)(=O)N(Cc2cc3ccc(OC)cc3[nH]c2=O)CC2COCCO2)cc1 (configuration not stated) | -45
CC(C)c1ccc(/C=C2\CC/C(=C\C=N\N(C)C)C2=O)cc1 | 57*
